Here are results for 3 compounds from ChEMBL document CHEMBL1123311, “Synthesis and antitumor and antiviral properties of 5-halo- and 5-(trifluoromethyl)-2'-deoxyuridine 3',5'-cyclic monophosphates and neutral triesters” (1986).

Test [1] has as its system Human alphaherpesvirus 2. The experiment in a line: Evaluation of antiviral activity against Herpes simplex virus type 2 (HSV-2) strain 196. Type of test: functional. The gist of the method:
(§1)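 Virus-induced cytopathogenicity scored in primary rabbit kidney cell cultures. Value is the minimum concentration reducing cytopathogenicity by 50%. Cytotoxicity on uninfected cells was read as the minimal concentration causing a microscopically detectable change in normal cell morphology, tested up to 400 μg/mL.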

Test [2] deals with Human alphaherpesvirus 2. In words: Evaluation of antiviral activity against Herpes simplex virus type 2 (HSV-2) strain G. Type of test: functional. In outline: as §1
Test [3] deals with Human alphaherpesvirus 2. The experiment in a line: Evaluation of antiviral activity against Herpes simplex virus type 2 (HSV-2) strain Lyons. Type of test: functional. The gist of the method: as §1
The subject of test [4] is Human alphaherpesvirus 1. The experiment in a line: Evaluation of antiviral activity against Herpes simplex virus type 1 (HSV-1) strain F. In kind it is functional. The gist of the method:
as §1

Test [5] relates to Human alphaherpesvirus 1. The experiment in a line: Evaluation of antiviral activity against Herpes simplex virus type 1 (HSV-1) strain McIntyre. In kind it is functional. The gist of the method:
as §1

The subject of test [6] is L1210. In words: Evaluation of antitumor activity against mutant murine leukemia L1210 cells. In kind it is functional. As to conditions: Mus musculus, read-out: ID50 (the source's name). In outline:
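Proliferation of mutant murine leukemia L1210/BdUrd cells, selected from parental L1210/0 for growth in 260 μg/mL 5-bromo-2'-deoxyuridine. Value is the dose inhibiting proliferation by 50%.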

Test [7] deals with L1210. In words: Evaluation of cytostatic activity by using antitumor assays against murine leukemia L1210 cells. Type of test: functional. As to conditions: Mus musculus, read-out: ID50 (the source's name).
The subject of test [8] is Vesicular stomatitis virus. The experiment in a line: Evaluation of antiviral activity against Vesicular stomatitis virus. Type of test: functional. In outline:
as §1

In a further test the test system is Vaccinia virus. In words: Evaluation of antiviral activity against Vaccinia virus. The settings on record: Orthopoxvirus vaccinia. In kind it is functional. The gist of the method: as §1
For a further test, the system named is Raji. The experiment in a line: Evaluation of antitumor activity against thymidine kinase deficient Raji cell line. Type of test: functional. As to conditions: Homo sapiens, read-out: ID50 (the source's name).
The species entered for a further test is Homo sapiens. In words: Evaluation for antitumor activity against human lymphoblast Raji cells. Type of test: functional. The settings on record: Homo sapiens, Raji; read-out: ID50 (the source's name).
Test [9] relates to Human alphaherpesvirus 1. The experiment in a line: Evaluation of antiviral activity against Herpes simplex virus type 1 (HSV-1) strain KOS. In kind it is functional. The gist of the method: as §1
The target of test [10] is Thymidylate synthase (Mus musculus) (UniProt P07607).
Test [11] shares this target. The experiment in a line: Compound was evaluated for the inhibition of L1210 thymidylate synthetase (L1210 dTMP). In outline:
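Enzyme source was a partially purified extract of murine leukemia L1210 cells. The dTMP synthetase assay followed an earlier published method, and no reaction conditions are given here.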

For test [12], the system named is Vesicular stomatitis virus. In words: Compound was evaluated for the antiviral activity against Vesicular stomatitis virus. In kind it is functional. The gist of the method: as §1
In test [13] the test system is Human alphaherpesvirus 1. In words: Compound was evaluated for the antiviral activity against Herpes simplex virus type 1 (HSV-1) strain F. The settings on record: read-out: ID50 (the source's name). Type of test: functional. In outline:
as §1

The test system of test [14] is Human alphaherpesvirus 1. The experiment in a line: Compound was evaluated for the antiviral activity against Herpes simplex virus type 1 (HSV-1) strain KOS. In kind it is functional. As to conditions: read-out: ID50 (the source's name). In outline: as §1

The structures appear in SMILES notation. Values after ≈ are worked out from the molar mass of the structure shown.

Chain of Thymidylate synthase (Mus musculus) (P07607 whole entry, looked up): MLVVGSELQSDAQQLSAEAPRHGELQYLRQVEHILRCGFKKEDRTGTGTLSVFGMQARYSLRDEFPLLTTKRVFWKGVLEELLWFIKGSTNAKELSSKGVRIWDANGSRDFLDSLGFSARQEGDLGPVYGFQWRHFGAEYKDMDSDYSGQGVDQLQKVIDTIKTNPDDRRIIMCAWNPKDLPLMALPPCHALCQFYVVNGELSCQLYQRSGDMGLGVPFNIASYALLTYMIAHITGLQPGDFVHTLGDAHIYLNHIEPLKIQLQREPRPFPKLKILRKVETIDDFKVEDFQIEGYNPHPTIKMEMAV

Consider `O=c1[nH]c(=O)n([C@H]2C[C@H](O)[C@@H](COP(=O)(O)O)O2)cc1I`, for which the MIC50 against Human alphaherpesvirus 2 [1] was 0.7 µg/mL (≈ 1.61 µM); in the test on Human alphaherpesvirus 2 [2], 0.4 µg/mL (≈ 0.921 µM); against Human alphaherpesvirus 2 [3] it was 0.2 µg/mL (≈ 0.461 µM); in the test on Human alphaherpesvirus 1 [4] it was 0.4 µg/mL (≈ 0.921 µM); against Human alphaherpesvirus 1 [5], 0.2 µg/mL (≈ 0.461 µM); in [8] it was over 400 µg/mL. Further, the MIC50 against Vaccinia virus and against Human alphaherpesvirus 1 [9] was 0.2 µg/mL (≈ 0.461 µM) each time. Further, the IC50 in the test with L1210 [6] is over 500 µg/mL; in the test on L1210 [7], 31 µg/mL (≈ 71.4 µM); in the test on Raji it was over 500 µg/mL; in the test filed under Homo sapiens, 6.8 µg/mL (≈ 15.7 µM). The compound further yielded a Ki/Km in test [10] of 3.54.
On to `N.O=c1[nH]c(=O)n([C@H]2C[C@@H]3O[PH](O)(O)OC[C@H]3O2)cc1Cl`, for which the MIC50 against Human alphaherpesvirus 2 [1] is 150 µg/mL; against Human alphaherpesvirus 2 [2] it was 40 µg/mL; against Human alphaherpesvirus 2 [3] it was 20 µg/mL; in the test on Human alphaherpesvirus 1 [4] it was 100 µg/mL; against Human alphaherpesvirus 1 [5] it was 100 µg/mL; in test [12] it was over 400 µg/mL. Besides, the MIC50 in the test on Vaccinia virus stood at 2 µg/mL; with Human alphaherpesvirus 1 [9], 20 µg/mL. Besides, the IC50 was over 1000 µg/mL with L1210 [6], 337 µg/mL in the test on L1210 [7], over 1000 µg/mL in the test on Raji and 337 µg/mL in the test listed under Homo sapiens. The compound also came in with a Ki/Km in test [11] of over 356.
`COP1(=O)OC[C@H]2O[C@@H](n3cc(I)c(=O)[nH]c3=O)C[C@@H]2O1` (some centres undefined): the MIC50 against Human alphaherpesvirus 2 [1] was 300 µg/mL (≈ 698 µM); in the test with Human alphaherpesvirus 2 [2], 300 µg/mL (≈ 698 µM); in the test on Human alphaherpesvirus 2 [3] it was 150 µg/mL (≈ 349 µM); in the test on Human alphaherpesvirus 1 [5] it was 70 µg/mL (≈ 163 µM); in test [8], over 400 µg/mL; against Vaccinia virus, 20 µg/mL (≈ 46.5 µM). The IC50 with Human alphaherpesvirus 1 [13] and in the test with Human alphaherpesvirus 1 [14] was 150 µg/mL (≈ 349 µM) throughout.
